Assay results published in ChEMBL document CHEMBL2177028, “Insights into the structural determinants required for high-affinity binding of chiral cyclopropane-containing ligands to α4β2-nicotinic acetylcholine receptors: an integrated approach to behaviorally active nicotinic ligands” (J Med Chem, 2012).
The source made the active and inactive calls. The rule behind the calls is not given here.

Experiments:
[1] = test system: Mus musculus; assay: Antidepressant-like effect in mouse assessed as behavioral changes at 5 to 10 mg/kg, ip dosed 15 mins before testing by SmartCube system; assay type: functional, organism-based
How it was run: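 SmartCube automated mouse behavioural profiling. Drug injected 15 min before the session, during which multiple challenges were presented; at least 12 mice per group. Video processed by computer vision to extract over 2000 measures (frequency and duration of states such as grooming and rearing), compared with vehicle signature.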

[2] = biological target: T1, Neuronal acetylcholine receptor; alpha4/beta2 (Homo sapiens, UniProt P17787+P43681); assay: Antagonist activity at high sensitivity and low sensitivity alpha4beta2-nAChR expressed in human SH-EP1 cells assessed as inhibition of carbamylcholine-induced stimulation effect measured after 10 mins carbamylcholine challenge by 86Rb+ ion flux assay relative to control; assay type: functional, cell-based
How it was run: (§1)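 Receptor inactivation measured by 86Rb+ efflux after 10 min pre-exposure to test ligand, followed by carbamylcholine challenge. Cells: SH-EP1 (human α4β2), SH-SY5Y (α3β4*), TE671/RD (α1β1γδ).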

[3] = biological target: T1, Neuronal acetylcholine receptor; alpha4/beta2; assay: Antagonist activity at high sensitivity and low sensitivity alpha4beta2-nAChR expressed in human SH-EP1 cells assessed as inhibition of carbamylcholine-induced stimulation effect measured after 10 mins carbamylcholine challenge by 86Rb+ ion flux assay; assay type: functional, cell-based; how it was run: as §1
[4] = biological target: T1, Neuronal acetylcholine receptor; alpha4/beta2; assay: Agonist activity at low sensitivity alpha4beta2-nAChR expressed in human SH-EP1 cells by 86Rb+ ion flux assay relative to carbamylcholine; assay type: functional, cell-based
How it was run: (§2)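 86Rb+ efflux through human α4β2-nAChR (mixed high- and low-sensitivity forms) heterologously expressed in SH-EP1 cells. Agonist efficacy expressed as percent of the response to a maximally efficacious concentration of the full agonist carbamylcholine, with high- and low-sensitivity α4β2 responses reported separately.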

[5] = test system: Mus musculus; assay: Antidepressant activity in mouse assessed as immobility time at 10 mg/kg, ip after 30 mins by mouse forced swim test; assay type: functional, organism-based; design: dose 10 mg/kg
How it was run: (§3)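 Mouse forced swim test: mice placed in a beaker of water and time spent passively floating (immobility) recorded. Compounds given intraperitoneally or orally; sertraline 20 mg/kg served as positive control.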

[6] = test system: Mus musculus; assay: Antidepressant activity in mouse assessed as immobility time at 3 mg/kg, ip after 30 mins by mouse forced swim test; assay type: functional, organism-based; design: dose 3 mg/kg; how it was run: as §3
[7] = biological target: T2, Acetylcholine receptor; alpha1/beta1/delta/gamma (Homo sapiens) (UniProt P02708+P07510+P11230+Q07001); assay: Antagonist activity at high sensitivity and low sensitivity alpha1beta1gammadelta-nAChR expressed in human TE671/RD cells assessed as inhibition of carbamylcholine-induced stimulation effect measured after 10 mins carbamylcholine challenge by 86Rb+ ion flux assay; assay type: functional, cell-based; how it was run: as §1
[8] = test system: SH-SY5Y; assay: Antagonist activity at high sensitivity and low sensitivity alpha3beta4*-nAChR expressed in human SH-SY5Y cells assessed as inhibition of carbamylcholine-induced stimulation effect measured after 10 mins carbamylcholine challenge by 86Rb+ ion flux assay; assay type: functional, cell-based; how it was run: as §1
[9] = biological target: T1, Neuronal acetylcholine receptor; alpha4/beta2; assay: Agonist activity at high sensitivity alpha4beta2-nAChR expressed in human SH-EP1 cells by 86Rb+ ion flux assay relative to carbamylcholine; assay type: functional, cell-based; how it was run: as §2
[10] = biological target: T2, Acetylcholine receptor; alpha1/beta1/delta/gamma (Homo sapiens); assay: Agonist activity at high sensitivity and low sensitivity alpha1beta1gammadelta-nAChR expressed in human TE671/RD cells by 86Rb+ ion flux assay; assay type: functional, cell-based
[11] = test system: SH-SY5Y; assay: Agonist activity at high sensitivity and low sensitivity alpha3beta4*-nAChR expressed in human SH-SY5Y cells by 86Rb+ ion flux assay; assay type: functional, cell-based
[12] = biological target: T1, Neuronal acetylcholine receptor; alpha4/beta2; assay: Agonist activity at high sensitivity and low sensitivity alpha4beta2-nAChR expressed in human SH-EP1 cells by 86Rb+ ion flux assay; assay type: functional, cell-based; how it was run: as §2
[13] = biological target: Neuronal acetylcholine receptor; alpha4/beta4 (Rattus norvegicus, UniProt P09483+P12392); assay: Displacement of [3H]epibatidine from rat alpha4beta4-nAChRs after 4 hrs by scintillation counting; assay type: protein-complex assay
How it was run: (§4)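 [3H]epibatidine competition binding at heterologously expressed rat nAChR subtypes, run per the PDSP protocol. Native α4β2* receptors were prepared from rat forebrain. Ki values determined.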

[14] = Displacement of [3H]epibatidine from rat alpha4beta2*-nAChRs after 4 hrs by scintillation counting; how it was run: as §4
[15] = biological target: Neuronal acetylcholine receptor; alpha4/beta2 (Rattus norvegicus, UniProt P09483+P12390); assay: Displacement of [3H]epibatidine from rat alpha4beta2-nAChRs after 4 hrs by scintillation counting; assay type: protein-complex assay; how it was run: as §4
[16] = biological target: Neuronal acetylcholine receptor; alpha3/beta4 (Rattus norvegicus, UniProt P04757+P12392); assay: Displacement of [3H]epibatidine from rat alpha3beta4-nAChRs after 4 hrs by scintillation counting; assay type: protein-complex assay; how it was run: as §4
[17] = biological target: Neuronal acetylcholine receptor; alpha3/beta2 (Rattus norvegicus, UniProt P04757+P12390); assay: Displacement of [3H]epibatidine from rat alpha3beta2-nAChRs after 4 hrs by scintillation counting; assay type: protein-complex assay; how it was run: as §4
[18] = biological target: Neuronal acetylcholine receptor; alpha2/beta4 (Rattus norvegicus, UniProt P12389+P12392); assay: Displacement of [3H]epibatidine from rat alpha2beta4-nAChRs after 4 hrs by scintillation counting; assay type: protein-complex assay; how it was run: as §4
[19] = biological target: Neuronal acetylcholine receptor; alpha2/beta2 (Rattus norvegicus, UniProt P12389+P12390); assay: Displacement of [3H]epibatidine from rat alpha2beta2-nAChRs after 4 hrs by scintillation counting; assay type: protein-complex assay; how it was run: as §4
[20] = Selectivity index, ratio of Ki for Aplysia californica AChBP to Ki for Lymnaea stagnalis AChBP
[21] = biological target: T3, Soluble acetylcholine receptor (Aplysia californica, UniProt Q8WSF8); assay: Displacement of [3H]epibatidine from Aplysia californica AChBP
T3 sequence (Q8WSF8 whole entry): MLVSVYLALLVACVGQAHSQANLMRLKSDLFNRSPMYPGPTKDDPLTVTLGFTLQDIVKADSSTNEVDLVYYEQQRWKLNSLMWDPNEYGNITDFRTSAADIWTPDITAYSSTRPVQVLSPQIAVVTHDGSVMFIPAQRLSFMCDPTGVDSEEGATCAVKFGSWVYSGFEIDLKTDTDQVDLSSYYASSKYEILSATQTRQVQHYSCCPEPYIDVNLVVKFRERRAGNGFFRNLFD
How it was run: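 Competition against [3H]epibatidine at acetylcholine binding proteins (Ac- and Ct-AChBP), giving Ki values. Procedure follows the PDSP assay protocol book.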

[22] = test system: Mus musculus; assay: Antidepressant activity in mouse assessed as immobility time at 3 to 30 mg/kg, po after 30 mins by mouse forced swim test; assay type: functional, organism-based; how it was run: as §3
[23] = organism: Rattus norvegicus; assay: Selectivity index, ratio of Ki for rat alpha3beta4 nAChR to Ki for rat alpha4beta2-nAChR; how it was run: as §4
[24] = Metabolic stability in human liver microsomes assessed as unchanged compound level at 2 uM measured after 1 hr; assay type: ADME, Microsome; details: read-out: Stability
How it was run: (§5)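 Compound incubated with mouse, rat, dog or human liver microsomes at a starting concentration of 2 μM for 1 h. Percent of parent remaining unchanged determined.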

[25] = Metabolic stability in dog liver microsomes assessed as unchanged compound level at 2 uM measured after 1 hr; assay type: ADME, Canis lupus familiaris, Microsome; details: read-out: Stability; how it was run: as §5
[26] = Metabolic stability in mouse liver microsomes assessed as unchanged compound level at 2 uM measured after 1 hr; assay type: ADME, Microsome; details: read-out: Stability; how it was run: as §5
[27] = Metabolic stability in rat liver microsomes assessed as unchanged compound level at 2 uM measured after 1 hr; assay type: ADME, Microsome; details: read-out: Stability; how it was run: as §5
[28] = test system: Mus musculus; assay: Antidepressant activity in mouse assessed as immobility time at 3 mg/kg, po after 30 mins by mouse forced swim test; assay type: functional, organism-based; design: dose 3 mg/kg; how it was run: as §3

Neuronal acetylcholine receptor; alpha4/beta4, sequence (P09483 whole entry): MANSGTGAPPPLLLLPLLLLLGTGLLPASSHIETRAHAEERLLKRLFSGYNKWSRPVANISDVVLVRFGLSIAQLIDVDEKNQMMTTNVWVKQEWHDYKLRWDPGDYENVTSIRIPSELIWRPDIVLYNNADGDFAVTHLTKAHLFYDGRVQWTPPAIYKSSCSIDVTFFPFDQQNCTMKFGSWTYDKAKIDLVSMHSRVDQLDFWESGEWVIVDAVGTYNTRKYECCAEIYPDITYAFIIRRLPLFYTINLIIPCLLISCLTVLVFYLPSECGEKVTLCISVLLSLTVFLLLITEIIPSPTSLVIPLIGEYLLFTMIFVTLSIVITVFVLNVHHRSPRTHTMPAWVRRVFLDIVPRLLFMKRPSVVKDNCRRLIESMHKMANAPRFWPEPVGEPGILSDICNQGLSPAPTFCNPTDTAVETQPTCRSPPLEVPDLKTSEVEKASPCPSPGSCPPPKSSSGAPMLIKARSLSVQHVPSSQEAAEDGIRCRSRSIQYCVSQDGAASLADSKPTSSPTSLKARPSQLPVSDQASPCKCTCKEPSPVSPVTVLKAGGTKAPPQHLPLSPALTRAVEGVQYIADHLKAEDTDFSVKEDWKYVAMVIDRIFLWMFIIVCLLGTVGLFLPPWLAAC
Neuronal acetylcholine receptor; alpha4/beta4, sequence (P12392 whole entry): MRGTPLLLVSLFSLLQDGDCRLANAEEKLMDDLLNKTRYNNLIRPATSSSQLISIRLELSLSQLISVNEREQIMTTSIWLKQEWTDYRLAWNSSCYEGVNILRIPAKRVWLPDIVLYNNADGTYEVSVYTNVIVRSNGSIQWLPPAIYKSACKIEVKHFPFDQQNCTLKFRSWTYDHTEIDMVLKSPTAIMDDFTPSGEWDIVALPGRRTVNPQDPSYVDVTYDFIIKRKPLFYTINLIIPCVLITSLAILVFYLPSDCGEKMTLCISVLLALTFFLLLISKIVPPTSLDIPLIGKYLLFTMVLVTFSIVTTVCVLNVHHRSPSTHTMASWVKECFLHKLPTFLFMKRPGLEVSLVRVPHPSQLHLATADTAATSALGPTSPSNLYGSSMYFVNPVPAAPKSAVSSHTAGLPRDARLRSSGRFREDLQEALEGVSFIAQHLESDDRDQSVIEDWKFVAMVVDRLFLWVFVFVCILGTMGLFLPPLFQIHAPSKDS
Neuronal acetylcholine receptor; alpha4/beta2 (Rattus norvegicus, UniProt P09483+P12390), sequence (P09483 whole entry): as the sequence (P09483 whole entry) above
Neuronal acetylcholine receptor; alpha4/beta2 (Rattus norvegicus, UniProt P09483+P12390), sequence (P12390 whole entry): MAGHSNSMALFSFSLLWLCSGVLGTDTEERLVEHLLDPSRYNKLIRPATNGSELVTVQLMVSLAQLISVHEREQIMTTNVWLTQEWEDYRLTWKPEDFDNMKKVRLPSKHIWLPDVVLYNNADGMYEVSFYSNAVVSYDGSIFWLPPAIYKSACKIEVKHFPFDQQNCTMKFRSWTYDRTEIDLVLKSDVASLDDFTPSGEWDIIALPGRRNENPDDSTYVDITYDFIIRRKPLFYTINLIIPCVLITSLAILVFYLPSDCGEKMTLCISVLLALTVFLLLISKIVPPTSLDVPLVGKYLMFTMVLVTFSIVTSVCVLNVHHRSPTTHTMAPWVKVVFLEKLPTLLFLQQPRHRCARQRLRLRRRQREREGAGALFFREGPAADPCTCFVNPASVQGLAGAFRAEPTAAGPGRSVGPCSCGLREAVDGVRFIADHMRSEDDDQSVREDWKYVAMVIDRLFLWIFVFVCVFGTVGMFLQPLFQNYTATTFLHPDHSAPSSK
Neuronal acetylcholine receptor; alpha3/beta2, sequence (P04757 whole entry): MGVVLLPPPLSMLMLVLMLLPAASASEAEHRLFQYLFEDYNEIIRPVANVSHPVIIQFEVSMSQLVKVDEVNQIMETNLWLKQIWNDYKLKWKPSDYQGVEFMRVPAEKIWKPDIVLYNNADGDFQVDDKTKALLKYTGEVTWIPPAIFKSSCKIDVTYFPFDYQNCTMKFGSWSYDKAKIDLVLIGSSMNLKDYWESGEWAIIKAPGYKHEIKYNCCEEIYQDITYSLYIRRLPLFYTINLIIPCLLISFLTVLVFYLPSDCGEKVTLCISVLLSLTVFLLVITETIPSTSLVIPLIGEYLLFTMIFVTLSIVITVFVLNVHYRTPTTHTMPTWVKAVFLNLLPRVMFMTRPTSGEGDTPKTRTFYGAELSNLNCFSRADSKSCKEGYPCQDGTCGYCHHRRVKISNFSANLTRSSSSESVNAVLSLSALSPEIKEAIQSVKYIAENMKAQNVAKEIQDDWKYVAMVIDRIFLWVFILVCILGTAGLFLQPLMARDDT
Neuronal acetylcholine receptor; alpha3/beta2, sequence (P12390 whole entry): as the sequence (P12390 whole entry) above
Neuronal acetylcholine receptor; alpha3/beta4, sequence (P04757 whole entry): as the sequence (P04757 whole entry) above
Neuronal acetylcholine receptor; alpha3/beta4, sequence (P12392 whole entry): as the sequence (P12392 whole entry) above
T1 sequence (P17787 whole entry): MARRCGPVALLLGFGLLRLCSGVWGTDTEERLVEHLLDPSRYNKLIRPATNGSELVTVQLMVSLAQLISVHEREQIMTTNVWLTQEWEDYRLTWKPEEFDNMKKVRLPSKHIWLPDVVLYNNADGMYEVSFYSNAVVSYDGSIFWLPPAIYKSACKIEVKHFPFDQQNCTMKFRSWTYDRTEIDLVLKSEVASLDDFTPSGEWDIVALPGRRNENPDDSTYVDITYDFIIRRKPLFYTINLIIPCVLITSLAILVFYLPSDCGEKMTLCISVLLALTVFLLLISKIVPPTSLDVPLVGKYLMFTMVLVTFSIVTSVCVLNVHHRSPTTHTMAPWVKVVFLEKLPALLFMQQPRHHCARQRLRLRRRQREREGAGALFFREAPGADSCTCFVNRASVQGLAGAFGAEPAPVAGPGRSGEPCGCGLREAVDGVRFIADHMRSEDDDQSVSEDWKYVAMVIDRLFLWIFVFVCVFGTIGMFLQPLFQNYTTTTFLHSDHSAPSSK
T1 sequence (P43681 whole entry): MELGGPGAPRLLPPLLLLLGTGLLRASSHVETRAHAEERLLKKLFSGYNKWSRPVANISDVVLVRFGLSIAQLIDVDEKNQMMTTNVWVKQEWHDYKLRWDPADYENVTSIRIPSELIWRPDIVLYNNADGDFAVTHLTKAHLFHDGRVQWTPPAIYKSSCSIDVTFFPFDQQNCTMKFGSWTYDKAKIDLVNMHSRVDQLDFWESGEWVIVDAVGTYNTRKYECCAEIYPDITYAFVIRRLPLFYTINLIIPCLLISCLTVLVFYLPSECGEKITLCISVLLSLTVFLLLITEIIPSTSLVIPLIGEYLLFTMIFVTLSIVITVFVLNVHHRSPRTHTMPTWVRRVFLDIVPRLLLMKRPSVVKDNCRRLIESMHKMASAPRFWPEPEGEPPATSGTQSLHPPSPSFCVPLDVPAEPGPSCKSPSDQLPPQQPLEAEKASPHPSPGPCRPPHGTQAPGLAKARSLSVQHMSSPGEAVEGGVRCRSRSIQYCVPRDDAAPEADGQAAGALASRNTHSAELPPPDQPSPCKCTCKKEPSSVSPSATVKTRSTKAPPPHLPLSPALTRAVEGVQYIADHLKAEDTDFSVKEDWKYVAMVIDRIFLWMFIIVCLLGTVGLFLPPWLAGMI
Neuronal acetylcholine receptor; alpha2/beta4, sequence (P12389 whole entry): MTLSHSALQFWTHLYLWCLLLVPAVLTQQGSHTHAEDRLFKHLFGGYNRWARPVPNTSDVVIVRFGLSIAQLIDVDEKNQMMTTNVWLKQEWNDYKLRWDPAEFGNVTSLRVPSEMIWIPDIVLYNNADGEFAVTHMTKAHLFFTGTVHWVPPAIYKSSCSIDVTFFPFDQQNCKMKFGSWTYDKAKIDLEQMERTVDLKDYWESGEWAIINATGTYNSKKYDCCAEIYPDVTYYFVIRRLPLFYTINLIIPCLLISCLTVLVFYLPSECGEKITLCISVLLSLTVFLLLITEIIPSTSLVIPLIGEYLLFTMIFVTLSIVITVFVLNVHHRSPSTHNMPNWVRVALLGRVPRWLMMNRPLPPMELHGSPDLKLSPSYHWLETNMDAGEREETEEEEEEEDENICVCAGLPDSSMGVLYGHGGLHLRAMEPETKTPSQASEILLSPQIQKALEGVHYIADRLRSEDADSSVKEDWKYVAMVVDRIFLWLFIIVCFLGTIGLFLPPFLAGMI
Neuronal acetylcholine receptor; alpha2/beta4, sequence (P12392 whole entry): as the sequence (P12392 whole entry) above
Neuronal acetylcholine receptor; alpha2/beta2, sequence (P12389 whole entry): as the sequence (P12389 whole entry) above
Neuronal acetylcholine receptor; alpha2/beta2, sequence (P12390 whole entry): as the sequence (P12390 whole entry) above

| Compound | Activity [1] | Efficacy [2] | IC50 [3] | Activity [4] | Activity [5] | Activity [6] | inhibition [7] | inhibition [8] | Efficacy [9] | Activity [10] | Activity [11] | EC50 [12] | Ki [13] | Ki [14] | Ki [15] | Ki [16] | Ki [17] | Ki [18] | Ki [19] | Ki [21] | other results |
| --- | --- | --- | --- | --- | --- | --- | --- | --- | --- | --- | --- | --- | --- | --- | --- | --- | --- | --- | --- | --- | --- |
| CC[C@H]1C[C@@H]1c1cncc(OC[C@@H]2CCN2)c1 | Active | 87% | 0.0222 µM | inactive | inactive | inactive | inactive | inactive | 68% | inactive | inactive | 0.0191 µM | 0.0148 µM | 0.0012 µM | 0.0004 µM | 0.852 µM | 0.0103 µM | 0.0418 µM | 0.0004 µM |  |  |
| CNC(=O)OCC[C@H]1C[C@@H]1c1cncc(OC[C@@H]2CCN2)c1 | Active |  |  |  |  |  |  |  |  |  |  |  |  |  |  |  |  |  |  | 1.93 µM | Ratio Ki [20]: 80 |
| CN1CCC[C@H]1c1cccnc1 [NICOTINE] |  |  |  |  |  |  |  |  |  |  |  |  |  |  |  |  |  |  |  | 0.598 µM |  |
| FCC[C@H]1C[C@@H]1c1cncc(OC[C@@H]2CCN2)c1 | Active | 81% | 0.0102 µM | inactive | Active | Active | inactive | inactive | 76% | inactive | inactive | 0.0113 µM | 0.0391 µM | 0.0009 µM | 0.0002 µM | 3.22 µM | 0.0061 µM | 0.138 µM | 0.0004 µM |  | Activity [22]: Active; Ratio Ki [23]: > 16000; remaining at 1 h, 2 µM [24]: ≥ 98%; remaining at 1 h, 2 µM [25]: ≥ 98%; remaining at 1 h, 2 µM [26]: ≥ 98%; remaining at 1 h, 2 µM [27]: ≥ 98%; Activity [28]: Active |
| OCC[C@H]1C[C@@H]1c1cncc(OC[C@@H]2CCN2)c1 | Active |  |  |  |  |  |  |  |  |  |  |  |  |  |  |  |  |  |  | 0.979 µM | Ratio Ki [20]: 80 |
| FC(F)C[C@H]1C[C@@H]1c1cncc(OC[C@@H]2CCN2)c1 | Active | 86% | 0.0086 µM | inactive | inactive | inactive | inactive | inactive | 75% | inactive | inactive | 0.0088 µM | 0.023 µM | 0.0008 µM | 0.0001 µM | 1.98 µM | 0.0069 µM | 0.0854 µM | 0.0003 µM |  | Ratio Ki [23]: > 16000 |
